# Assay results taken from PMC4829539 (International Journal of Medical Sciences, 2016).
# Where two headings read alike, the source gives them in different places.
# Legend:
# [1] = type: in vivo, Male Wistar rats; details: rats, i.v., LC-MS/MS
# Summary of the method: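 Anaesthetised 10-week-old male Wistar rats (pentobarbital 50 mg/kg, 37°C) received test compound 5.0 mg/kg i.v. via jugular vein, in saline. DMN array applied to shaved abdomen (2.0 m/s, then 2.5 N for 1-3 min). 2 µL ISF drawn from pore at 15, 30, 45, 60, 75, 90, 120 min; femoral-vein plasma sampled. Positive-ESI LC-MS/MS quantification; mean ± SE, unpaired t-test.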
# [2] = n = 4, cited from earlier work
# [3] = from DMNs, rats; cited from earlier work
# [4] = rats; cited from earlier work
# [5] = mice; cited from earlier work
compound,measurement,setting,value
"CN[C@H](CC(C)C)C(=O)N[C@H]1C(=O)N[C@@H](CC(N)=O)C(=O)N[C@H]2C(=O)N[C@H]3C(=O)N[C@H](C(=O)N[C@H](C(=O)O)c4cc(O)cc(O)c4-c4cc3ccc4O)[C@H](O)c3ccc(c(Cl)c3)Oc3cc2cc(c3O[C@@H]2O[C@H](CO)[C@@H](O)[C@H](O)[C@H]2O[C@H]2C[C@](C)(N)[C@H](O)[C@H](C)O2)Oc2ccc(cc2Cl)[C@H]1O [VCM, Vancomycin]","Mean concentration of VCM in plasma compared with ISF, early phase",[1]; 30 min after administration,higher than that in ISF
same,"Concentration of VCM in ISF compared with plasma, after 30 min",[1]; after 30 min,higher than that in plasma
same,"AUC, ISF",[2]; ISF by ultrafiltration probe,75300 ± 7700 ng·h/mL
same,"Tmax (average), ISF",[2]; ISF by ultrafiltration probe,39.6 min
same,"AUC, blood",[2]; blood,89800 ± 15700 ng·h/mL
same,Cmax in the blood,[2]; blood,80.2 ± 18.5 µg/mL
low-molecular-weight heparin [LMWH],Physiological availability (PA),[3],81.5-102.3%
recombinant human growth hormone [rhGH],Bioavailability (BA) from the DMNs,[4],87.5%
insulin,Physiological availability (PA),[3],91.3-97.7%
erythropoietin [EPO],Bioavailability (BA) from the DMNs,[5],82.1-99.4%
